According to ChEMBL document CHEMBL2093137, “WHO-TDR NTD Screening”:
Values after ≈ are worked out from the molar mass of the structure shown.

Assays:
[1] = WHO-TDR: Cytotoxicity; type: toxicity, cell-based; conditions: human, MRC5 cells
[2] = test system: Trypanosoma cruzi; test: WHO-TDR: Chagas disease; type: functional, organism-based, Homo sapiens; conditions: MRC5
Outline: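 Whole-organism screen of a 10,000-compound diverse library from Life Chemicals, filtered for drug-likeness and reactive groups, against intracellular amastigotes of Trypanosoma cruzi Tulahuen CL2 beta-galactosidase strain grown in MRC-5SV2 human lung fibroblast host cells. The assay followed previously published standard procedures, with a reference drug as positive control. Antiparasitic potency is reported as IC50.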

[3] = test system: Plasmodium falciparum K1; test: WHO-TDR: Malaria; type: functional, organism-based, Homo sapiens; conditions: Erythrocyte
Outline: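 Values are IC50 figures for antiplasmodial potency. They come from a whole-organism screen of 10,000 diverse Life Chemicals compounds against Plasmodium falciparum K1 growing inside human red blood cells, run by previously published standard procedures.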

[4] = test system: Onchocerca ochengi; test: WHO-TDR: Onchocerciasis; type: functional; design: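 at 12.5 µM on microfilariae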
Outline: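 A diverse library of 10,000 compounds from Life Chemicals, filtered for drug-likeness and reactive groups, was screened against whole microfilariae of Onchocerca ochengi or Onchocerca lienalis. These animal pathogens served as stand-ins for the human parasite. Activity is given as percent inhibition and as IC50.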

[5] = test system: Trypanosoma brucei brucei; test: WHO-TDR: Human African Trypanosomiasis (HAT); type: functional, organism-based; conditions: Squib-427
Outline: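 Values are IC50 figures for antiparasitic potency. They come from a whole-organism screen of 10,000 diverse Life Chemicals compounds against bloodstream-form Trypanosoma brucei (Squib 427 strain).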

[6] = test system: Brugia malayi; test: WHO-TDR: Lymphatic Filariasis; type: functional; design: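 tested at 10 µM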
Outline: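 A diverse library of 10,000 compounds from Life Chemicals was screened against Brugia malayi microfilariae in a whole-organism assay. The library had been filtered for drug-likeness and reactive groups. Activity is given as percent inhibition and as IC50.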

[7] = test system: Leishmania infantum; test: WHO-TDR: Leishmaniasis; type: functional, organism-based, Mus musculus; conditions: Macrophage
Outline: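 Values are IC50 figures for antiparasitic potency. They come from a whole-organism screen of a 10,000-compound diverse Life Chemicals library against Leishmania infantum MHOM/MA(BE)/67 amastigotes inside murine peritoneal macrophage host cells.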

| IC50 [3] [µg/mL] | IC50 [5] [µg/mL] | IC50 [7] [µg/mL] | Compound | IC50 [1] [µg/mL] | IC50 [2] [µg/mL] | % Inhibition [4] [%] | % Inhibition [6] [%] |
| --- | --- | --- | --- | --- | --- | --- | --- |
| > 14.2 | > 14.2 | > 14.2 | CCOC(=O)N1CCN(C(=O)Nc2nc(CC(=O)Nc3nc4ccccc4s3)cs2)CC1 | > 14.2 | > 14.2 | 100 | 20 |
| > 12.3 | > 12.3 | > 12.3 | O=C(Cc1csc(SCc2ccncc2)n1)N1CCN(c2ccccc2)CC1 | > 12.3 | 4.2 (≈ 10.2 µM) | 100 | 0 |
| > 11.5 | > 11.5 | 3.65 (≈ 9.49 µM) | CN(C)c1ccc(NC(=O)Cc2csc(SCc3ccncc3)n2)cc1 | > 11.5 | 3.47 (≈ 9.03 µM) | 100 | 0 |
| > 8.38 | 3.19 (≈ 11.4 µM) | > 8.38 | FC(F)(F)c1ccc(Nc2ncnc3[nH]ncc23)cc1 | > 8.38 | 2.72 (≈ 9.73 µM) | 100 | 0 |
| > 8.8 | > 8.8 | > 8.8 | FC(F)Sc1ccc(Nc2ncnc3[nH]ncc23)cc1 | > 8.8 | > 8.8 | 100 | 0 |
| > 7.6 | > 7.6 | 5.18 (≈ 20.4 µM) | CC(C)c1ccc(Nc2ncnc3[nH]ncc23)cc1 | > 7.6 | 4.44 (≈ 17.5 µM) | 100 | 0 |
| > 7.54 | > 7.54 | > 7.54 | c1ccc2c(c1)CCN(c1ncnc3[nH]ncc13)C2 | > 7.54 | > 7.54 | 100 | 0 |
| > 8.35 | > 8.35 | > 8.35 | c1ccc2c(CCNc3ncnc4[nH]ncc34)c[nH]c2c1 | > 8.35 | 2.44 (≈ 8.76 µM) | 100 | 0 |
| > 13.6 | > 13.6 | > 13.6 | CCOC(=O)N1CCN(C(=O)Nc2nc(CC(=O)Nc3ccc(F)c(F)c3)cs2)CC1 | > 13.6 | > 13.6 | 100 | 20 |
| > 12.6 | > 12.6 | > 12.6 | CCSc1nnc(NC(=O)c2cc(=O)c(OCc3ccc(F)cc3)cn2C)s1 | > 12.6 | > 12.6 | 100 | 0 |
| 13.3 (≈ 30 µM) | 0.382 (≈ 0.859 µM) | > 13.3 | COc1ccc(-c2cn3c(CCC(=O)NCCc4c[nH]c5ccccc45)csc3n2)cc1 | > 13.3 | 2.66 (≈ 5.99 µM) | 100 | 20 |
| > 12.7 | 4.22 (≈ 9.95 µM) | > 12.7 | COc1ccc(-c2cn3c(CCC(=O)Nc4ccccc4SC)csc3n2)cc1 | > 12.7 | 5.77 (≈ 13.6 µM) | 100 | 20 |
| > 10.7 | > 10.7 | > 10.7 | Cc1cc(=O)[nH]c(-n2nc(C)c(CCC(=O)Nc3cc(C)on3)c2C)n1 | > 10.7 | > 10.7 | 100 | 20 |
| > 13.1 | 5 (≈ 11.4 µM) | > 13.1 | Cc1cc(=O)[nH]c(-n2nc(C)c(CCC(=O)Nc3ccc(F)c(C(F)(F)F)c3)c2C)n1 | > 13.1 | 4.25 (≈ 9.73 µM) | 100 | 20 |
| > 11.3 | > 11.3 | > 11.3 | O=C(Cc1csc(Nc2ccccc2)n1)NCCc1c[nH]c2ccccc12 | > 11.3 | > 11.3 | 100 | 20 |
| > 12 | > 12 | > 12 | O=C(Cc1csc(Nc2ccc(OC(F)(F)F)cc2)n1)NCC1CCCO1 (stereo not given) | > 12 | 5.45 (≈ 13.6 µM) | 100 | 20 |
| > 12 | > 12 | > 12 | O=C(Cc1csc(Nc2ccc(F)cc2)n1)N1CCN(c2ncccn2)CC1 | > 12 | 5.13 (≈ 12.9 µM) | 100 | 20 |
| > 12.5 | > 12.5 | 8.54 (≈ 20.4 µM) | COc1ccc(OC)c(Nc2nc(CC(=O)NCc3ccccc3Cl)cs2)c1 | 2.13 (≈ 5.1 µM) | 3.77 (≈ 9.02 µM) | 100 | 20 |

| IC50 [3] [µg/mL] | IC50 [5] [µg/mL] | IC50 [7] [µg/mL] | Compound | IC50 [1] [µg/mL] | IC50 [2] [µg/mL] | % Inhibition [4] [%] | % Inhibition [6] [%] |
| --- | --- | --- | --- | --- | --- | --- | --- |
| > 12.9 | 4.46 (≈ 10.3 µM) | 6.7 (≈ 15.5 µM) | O=C(Cc1csc(Nc2cccc(Cl)c2)n1)N1CCN(C(=O)c2ccco2)CC1 | 3.98 (≈ 9.24 µM) | 4.55 (≈ 10.6 µM) | 100 | 20 |
| > 10.8 | > 10.8 | 2.55 (≈ 7.11 µM) | O=C(Cc1csc(Nc2cccc(Cl)c2)n1)NCc1ccccn1 | 1.76 (≈ 4.91 µM) | 1.71 (≈ 4.75 µM) | 100 | 0 |
| > 11.7 | > 11.7 | > 11.7 | O=C(CCc1csc(NC(=O)c2ccco2)n1)NCc1c(F)cccc1F | > 11.7 | > 11.7 | 100 | 0 |
| 10.6 (≈ 24.6 µM) | > 12.9 | > 12.9 | CCOC(=O)N1CCC(NC(=O)CCc2csc(NC(=O)c3ccccc3)n2)CC1 | 4.08 (≈ 9.49 µM) | > 12.9 | 100 | 0 |
| > 12 | > 12 | > 12 | COc1ccc(S(=O)(=O)Nc2cc(C)nn2C2CCS(=O)(=O)C2)cc1C (stereo not given) | > 12 | > 12 | 100 | 0 |
| > 11.2 | > 11.2 | > 11.2 | Cc1cc(NS(=O)(=O)c2c(C)noc2C)n(C2CCS(=O)(=O)C2)n1 (stereo not given) | > 11.2 | > 11.2 | 100 | 0 |
| > 11.9 | 4.69 (≈ 11.8 µM) | > 11.9 | Cc1cc(-c2nnc(SCC(=O)Nc3cccc(C(F)(F)F)c3)o2)c(C)o1 | > 11.9 | > 11.9 | 100 | 0 |
| 9.79 (≈ 24.3 µM) | > 12.1 | > 12.1 | O=C(NCCNc1ccc(Nc2cccnc2)nn1)c1cccc(C(F)(F)F)c1 | > 12.1 | > 12.1 | 100 | 0 |
| > 12 | > 12 | > 12 | CCOCC(=O)Nc1ccc(-c2nnc(N(C)c3ccc(OC)cc3)s2)cc1 | > 12 | > 12 | 100 | 0 |
| > 10.6 | > 10.6 | > 10.6 | COc1ccc(-c2cn3c(C(=O)Nc4cc(C)on4)csc3n2)cc1 | > 10.6 | > 10.6 | 100 | 0 |
| 4.41 (≈ 10.2 µM) | 4.11 (≈ 9.49 µM) | 4.21 (≈ 9.71 µM) | COc1ccc(-c2cn3c(C(=O)Nc4ccc(OC(F)(F)F)cc4)csc3n2)cc1 | 1.79 (≈ 4.14 µM) | 3.69 (≈ 8.5 µM) | 100 | 0 |
| > 13.5 | > 13.5 | 6.97 (≈ 15.5 µM) | COc1cccc(-c2cn3c(C(=O)N4CCN(c5ccccc5OC)CC4)csc3n2)c1 | 2.13 (≈ 4.76 µM) | 6.97 (≈ 15.5 µM) | 100 | 0 |
| > 11 | > 11 | > 11 | COc1ccc(-c2cn3c(C(=O)Nc4ccccc4F)csc3n2)cc1 | > 11 | > 11 | 100 | 0 |
| > 11.6 | > 11.6 | > 11.6 | COc1ccc(-c2cn3c(C(=O)Nc4ccc(F)cc4F)csc3n2)cc1 | > 11.6 | > 11.6 | 100 | 0 |
| > 11.3 | 3.11 (≈ 8.23 µM) | 5.86 (≈ 15.5 µM) | COc1ccc(-c2cn3c(C(=O)Nc4cc(C)ccc4C)csc3n2)cc1 | > 11.3 | > 11.3 | 100 | 0 |
| 0.343 (≈ 0.928 µM) | 3.63 (≈ 9.83 µM) | > 11.1 | COc1ccccc1CC(=O)c1ccc(O)c(CN2CCCC(C)C2)c1O (stereo not given) | > 11.1 | > 11.1 | 0 | 0 |
| 4.97 (≈ 10.4 µM) | 0.412 (≈ 0.858 µM) | 0.517 (≈ 1.08 µM) | Cc1cc(=O)[nH]c(-n2nc(-c3cccs3)cc2NC(=O)C2(c3ccc(Cl)cc3)CCCC2)n1 | 0.682 (≈ 1.42 µM) | 0.466 (≈ 0.971 µM) | 75 | 0 |
